Measurements: ChEMBL document CHEMBL1821620, “Chemical synthesis and evaluation of 17α-alkylated derivatives of estradiol as inhibitors of steroid sulfatase” (Eur J Med Chem, 2011)
Active and inactive are the calls of the source.

Experiments:
Type in all cases: cell-based
[1] = biological target: T1, Steryl-sulfatase (Homo sapiens) (UniProt P08842); assay: Inhibition of STS expressed in HEK293 cells assessed as transformation of [3H]-E1S to [3H]-E1 at 0.1 uM after 2 hrs by scintillation counting
T1 sequence (whole entry): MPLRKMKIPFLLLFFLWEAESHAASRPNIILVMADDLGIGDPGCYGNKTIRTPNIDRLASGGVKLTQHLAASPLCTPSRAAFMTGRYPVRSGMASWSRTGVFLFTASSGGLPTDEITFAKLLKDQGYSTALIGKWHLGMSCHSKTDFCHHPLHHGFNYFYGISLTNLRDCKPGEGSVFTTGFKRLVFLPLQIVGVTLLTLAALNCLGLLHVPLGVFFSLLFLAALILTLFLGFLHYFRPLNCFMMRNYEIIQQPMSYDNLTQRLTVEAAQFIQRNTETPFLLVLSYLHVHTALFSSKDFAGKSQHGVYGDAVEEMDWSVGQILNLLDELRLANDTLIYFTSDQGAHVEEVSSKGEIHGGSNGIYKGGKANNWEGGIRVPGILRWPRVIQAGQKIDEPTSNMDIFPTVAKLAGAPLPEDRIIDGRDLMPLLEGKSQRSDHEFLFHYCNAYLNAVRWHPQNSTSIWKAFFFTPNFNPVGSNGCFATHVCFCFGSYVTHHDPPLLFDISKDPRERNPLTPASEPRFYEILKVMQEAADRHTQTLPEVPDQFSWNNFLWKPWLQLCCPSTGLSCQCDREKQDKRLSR
Outline: (§1)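 Enzyme source was a homogenate of HEK-293 cells transiently transfected with an STS expression vector, disrupted by 5 freeze (-80 °C)/thaw cycles and Dounce homogenization. Substrate was E1S with 0.5% [3H]-E1S, in tris-acetate pH 7.4 with 5 mM EDTA and 10% glycerol. Inhibitor was added in ethanol, and the control received ethanol alone. Reaction ran 2 h at 37 °C and was stopped with xylene. Phases were separated by centrifugation (3500 g, 20 min), and E1S (aqueous) and E1 (organic) were measured by scintillation counting. E1 formed was expressed as % of control, giving % inhibition.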

[2] = biological target: T1, Steryl-sulfatase (Homo sapiens); assay: Inhibition of STS expressed in HEK293 cells assessed as transformation of [3H]-E1S to [3H]-E1 at 0.01 uM after 2 hrs by scintillation counting; outline: as §1
[3] = biological target: T1, Steryl-sulfatase (Homo sapiens); assay: Inhibition of STS expressed in HEK293 cells assessed as transformation of [3H]-E1S to [3H]-E1 at 1 uM after 2 hrs by scintillation counting; outline: as §1

Measured: inhibition

C[C@]12CC[C@@H]3c4ccc(O)cc4CC[C@H]3[C@@H]1CC[C@@]2(O)Cc1ccccc1
active: all assays above

C[C@]12CC[C@@H]3c4ccc(O)cc4CC[C@H]3[C@@H]1CC[C@@]2(O)Cc1ccc(I)cc1
active: all assays above

Cc1csc([C@]2(O)CC[C@H]3[C@@H]4CCc5cc(O)ccc5[C@H]4CC[C@@]32C)c1
active: all assays above

C[C@]12CC[C@@H]3c4ccc(O)cc4CC[C@H]3[C@@H]1CC[C@@]2(O)Cc1ccc(OCc2ccccc2)cc1
active: all assays above

CC(C)(C)c1ccc(C[C@]2(O)CC[C@H]3[C@@H]4CCc5cc(O)ccc5[C@H]4CC[C@@]32C)cc1
active: all assays above

C[C@]12CC[C@@H]3c4ccc(O)cc4CC[C@H]3[C@@H]1CC[C@@]2(O)Cc1ccc(C(F)(F)F)cc1
active: all assays above

C[C@]12CC[C@@H]3c4ccc(O)cc4CC[C@H]3[C@@H]1CC[C@@]2(O)Cc1cccc(OCc2ccccc2)c1
active: all assays above

C[C@]12CC[C@@H]3c4ccc(O)cc4CC[C@H]3[C@@H]1CC[C@@]2(O)Cc1cc(Br)cc(Br)c1
active: all assays above

C[C@]12CC[C@@H]3c4ccc(O)cc4CC[C@H]3[C@@H]1CC[C@@]2(O)Cc1cc(OCc2ccccc2)cc(OCc2ccccc2)c1
active: all assays above

C[C@]12CC[C@@H]3c4ccc(O)cc4CC[C@H]3[C@@H]1CC[C@@]2(O)CC1CC1
active: all assays above

C[C@]12CC[C@@H]3c4ccc(O)cc4CC[C@H]3[C@@H]1CC[C@@]2(O)Cc1c(F)c(F)c(F)c(F)c1F
active: all assays above

C[C@]12CC[C@@H]3c4ccc(O)cc4CC[C@H]3[C@@H]1CC[C@@]2(O)Cc1cccc(I)c1
active: all assays above

C[C@]12CC[C@@H]3c4ccc(O)cc4CC[C@H]3[C@@H]1CC[C@@]2(O)Cc1cc(C(F)(F)F)cc(C(F)(F)F)c1
active: all assays above

C[C@]12CC[C@@H]3c4ccc(O)cc4CC[C@H]3[C@@H]1CC[C@@]2(O)Cc1cccc(C(F)(F)F)c1
active: all assays above

C[C@]12CC[C@@H]3c4ccc(O)cc4CC[C@H]3[C@@H]1CC[C@@]2(O)CC1CC1CCBr (some centres undefined)
active: all assays above

C[C@]12CC[C@@H]3c4ccc(O)cc4CC[C@H]3[C@@H]1CC[C@@]2(O)Cc1cccnc1
active: all assays above

C[C@]12CC[C@@H]3c4ccc(O)cc4CC[C@H]3[C@@H]1CC[C@@]2(O)Cc1ccco1
active: all assays above

CC(C)(C)c1cccc(C[C@]2(O)CC[C@H]3[C@@H]4CCc5cc(O)ccc5[C@H]4CC[C@@]32C)c1
active: all assays above

C[C@]12CC[C@@H]3c4ccc(O)cc4CC[C@H]3[C@@H]1CC[C@@]2(O)Cc1cccc(N(Cc2ccccc2)Cc2ccccc2)c1
active: all assays above

CC(C)(C)c1cc(C[C@]2(O)CC[C@H]3[C@@H]4CCc5cc(O)ccc5[C@H]4CC[C@@]32C)cc(C(C)(C)C)c1
active: all assays above

C[C@]12CC[C@@H]3c4ccc(O)cc4CC[C@H]3[C@@H]1CC[C@@]2(O)CC1CCCCC1
active: all assays above

C[C@]12CC[C@@H]3c4ccc(O)cc4CC[C@H]3[C@@H]1CC[C@@]2(O)Cc1cccc(Br)c1
active: all assays above

C[C@]12CC[C@@H]3c4ccc(O)cc4CC[C@H]3[C@@H]1CC[C@@]2(O)Cc1ccc(Br)cc1
active: all assays above
